According to ChEMBL document CHEMBL5030522, “A Convenient Chemoenzymatic Preparation of Chimeric Macrocyclic Peptide Antibiotics with Potent Activity against Gram-Negative Pathogens” (2021):
In brackets after ≈: the same amount, converted by molar mass. Numbered stars: 1 amine (or outer) side, 2 acyl side, 3 side chain; on linkers, the order of the positions; unused ones are H or OH. Bridge positions count the residues as written; N and C are the ends. Square brackets hold non-standard residues; d marks the D form. Peptide text beside a SMILES is read from it. I, II: the chains in the order shown. X2 = NC(=O)[C@H](Cc1cn(CC(=O)[*:2])nn1)N[*:1]; Tle = CC(C)(C)[C@H](N)C(=O)O; dDab = NCC[C@@H](N)C(=O)O; hSer = N[C@@H](CCO)C(=O)O; Dab = NCC[C@H](N)C(=O)O

Columns and labels:
Format in all cases: functional
[1] = test system: Acinetobacter baumannii; test: Antibacterial activity against Acinetobacter baumannii ATCC 9955 assessed as inhibition of bacterial growth after 16 hrs by broth microdilution method
How it was run: (§1)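 MIC per CLSI broth microdilution. Strains streaked from glycerol stocks on blood agar, 16 h at 37 °C. Single colonies inoculated into cation-adjusted Mueller-Hinton broth (10 mg L–1 Mg2+, 25 mg L–1 Ca2+). Peptides serially diluted in this broth with 0.002% (v/v) final polysorbate-80 in polypropylene plates. Inoculum 5 × 10^5 CFU mL–1. Plates sealed, 16 h at 37 °C, growth scored visually. MIC in μg/mL, triplicates on two separate days.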

[2] = test system: Acinetobacter baumannii; test: Antibacterial activity against Acinetobacter baumannii ATCC 17978 assessed as inhibition of bacterial growth after 16 hrs by broth microdilution method; how it was run: as §1
[3] = test system: Acinetobacter baumannii; test: Antibacterial activity against multidrug-resistant Acinetobacter baumannii assessed as inhibition of bacterial growth after 16 hrs by broth microdilution method
How it was run: (§2)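 CLSI broth microdilution. Strains grown from glycerol stocks on blood agar 16 h at 37 °C; colonies used to inoculate CAMHB containing 10 mg L–1 Mg2+ and 25 mg L–1 Ca2+. Peptides dissolved in CAMHB with 0.002% (v/v) final polysorbate-80, serially diluted in polypropylene plates; inoculum 5 × 10^5 CFU mL–1. Sealed, 16 h at 37 °C, growth scored visually. MIC in μg/mL; three or more measurements on multiple days.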

[4] = test system: Klebsiella pneumoniae; test: Antibacterial activity against Klebsiella pneumoniae ATCC 11228 assessed as inhibition of bacterial growth after 16 hrs by broth microdilution method; how it was run: as §1
[5] = test system: Klebsiella pneumoniae; test: Antibacterial activity against Klebsiella pneumoniae producing NDM1 assessed as inhibition of bacterial growth after 16 hrs by broth microdilution method; how it was run: as §1
[6] = test system: Pseudomonas aeruginosa; test: Antibacterial activity against Pseudomonas aeruginosa producing NDM1 assessed as inhibition of bacterial growth after 16 hrs by broth microdilution method; how it was run: as §2
[7] = test system: Pseudomonas aeruginosa; test: Antibacterial activity against Pseudomonas aeruginosa M-120 assessed as inhibition of bacterial growth after 16 hrs by broth microdilution method; how it was run: as §1
[8] = test system: Escherichia coli; test: Antibacterial activity against Escherichia coli producing NDM1 assessed as inhibition of bacterial growth after 16 hrs by broth microdilution method; how it was run: as §2
[9] = test system: Escherichia coli; test: Antibacterial activity against Escherichia coli producing MCR2 assessed as inhibition of bacterial growth after 16 hrs by broth microdilution method; how it was run: as §1
[10] = test system: Escherichia coli; test: Antibacterial activity against Escherichia coli producing MCR3 assessed as inhibition of bacterial growth after 16 hrs by broth microdilution method; how it was run: as §1
[11] = test system: Staphylococcus aureus; test: Antibacterial activity against methicillin resistant Staphylococcus aureus USA300 by measuring MIC after 16 hrs by broth microdilution method; how it was run: as §2
[12] = test system: Pseudomonas aeruginosa; test: Antibacterial activity against Pseudomonas aeruginosa NRZ 08418 producing NDM1 assessed as inhibition of bacterial growth after 16 hrs by broth microdilution method; how it was run: as §1
[13] = test system: Escherichia coli; test: Antibacterial activity against Escherichia coli ATCC 35218 assessed as inhibition of bacterial growth after 16 hrs by broth microdilution method; how it was run: as §1
[14] = test system: Escherichia coli; test: Antibacterial activity against Escherichia coli producing MCR1 assessed as inhibition of bacterial growth after 16 hrs by broth microdilution method; how it was run: as §1
[15] = test system: Pseudomonas aeruginosa; test: Antibacterial activity against Pseudomonas aeruginosa ATCC 27853 assessed as inhibition of bacterial growth after 16 hrs by broth microdilution method; how it was run: as §1
[16] = test system: Acinetobacter baumannii; test: Antibacterial activity against Acinetobacter baumannii NRZ 00687 producing NDM2 assessed as inhibition of bacterial growth after 16 hrs by broth microdilution method; how it was run: as §1

Row | SMILES | MIC [1] [µg/mL] | MIC [2] [µg/mL] | MIC [3] [µg/mL] | MIC [4] [µg/mL] | MIC [5] [µg/mL] | MIC [6] [µg/mL] | MIC [7] [µg/mL] | MIC [8] [µg/mL] | MIC [9] [µg/mL] | MIC [10] [µg/mL] | MIC [11] [µg/mL] | MIC [12] [µg/mL] | MIC [13] [µg/mL] | MIC [14] [µg/mL] | MIC [15] [µg/mL] | MIC [16] [µg/mL]
1 | CC(C)C[C@@H]1NC(=O)[C@@H](Cc2ccccc2)NC(=O)[C@H](CCN)NC(=O)[C@@H](NC(=O)[C@H](CCN)NC(=O)[C@@H](NC(=O)[C@H](CCN)NC(=O)CC[C@@H]2NC(=O)[C@H](CCN)NC(=O)[C@H](Cc3ccc(O)cc3)NC(=O)[C@H]([C@@H](C)O)NC(=O)[C@H](C(C)C)NC(=O)[C@@H]3CCCN3C(=O)[C@@H](C)NC(=O)[C@H](CO)NC(=O)[C@H](C)NC(=O)[C@H](C(C)(C)C)NC(=O)[C@H](CCO)NC(=O)[C@H](Cc3c[nH]c4ccccc34)NC(=O)[C@H](CCO)NC(=O)[C@@H](CCN)NC2=O)[C@@H](C)O)CCNC(=O)[C@H]([C@@H](C)O)NC(=O)[C@H](CCN)NC(=O)[C@H](CCN)NC1=O (I: cyclo([dDab][hSer]W[hSer][Tle]AS[dA]PVTY[Dab]E) / II: [Dab]T[Dab][Dab][Dab][dF]L[Dab][Dab]T; amide I:14-II:N; lactam II:4-II:C) | 0.2 (≈ 0.0779 µM) | 0.4 (≈ 0.156 µM) | 0.4 (≈ 0.156 µM) | 0.2 (≈ 0.0779 µM) | 0.4 (≈ 0.156 µM) | 0.8 (≈ 0.312 µM) | 1.6 (≈ 0.624 µM) | 0.1 (≈ 0.039 µM) | 0.4 (≈ 0.156 µM) | 0.4 (≈ 0.156 µM) | > 6.4 | – | – | – | – | –
2 | CC(C)C[C@@H]1NC(=O)[C@@H](CC(C)C)NC(=O)[C@H](CCN)NC(=O)[C@@H](NC(=O)[C@H](CCN)NC(=O)[C@@H](NC(=O)[C@H](CCN)NC(=O)CC[C@@H]2NC(=O)[C@H](CCN)NC(=O)[C@H](Cc3ccc(O)cc3)NC(=O)[C@H]([C@@H](C)O)NC(=O)[C@H](C(C)C)NC(=O)[C@@H]3CCCN3C(=O)[C@@H](C)NC(=O)[C@H](CO)NC(=O)[C@H](C)NC(=O)[C@H](C(C)(C)C)NC(=O)[C@H](CCO)NC(=O)[C@H](Cc3c[nH]c4ccccc34)NC(=O)[C@H](CCO)NC(=O)[C@@H](CCN)NC2=O)[C@@H](C)O)CCNC(=O)[C@H]([C@@H](C)O)NC(=O)[C@H](CCN)NC(=O)[C@H](CCN)NC1=O (I: cyclo([dDab][hSer]W[hSer][Tle]AS[dA]PVTY[Dab]E) / II: [Dab]T[Dab][Dab][Dab][dL]L[Dab][Dab]T; amide I:14-II:N; lactam II:4-II:C) | 0.2 (≈ 0.079 µM) | – | 0.2 (≈ 0.079 µM) | – | 0.8 (≈ 0.316 µM) | 0.4 (≈ 0.158 µM) | – | 0.1 (≈ 0.0395 µM) | 0.2 (≈ 0.079 µM) | 0.2 (≈ 0.079 µM) | > 6.4 | 0.8 (≈ 0.316 µM) | 0.2 (≈ 0.079 µM) | 0.2 (≈ 0.079 µM) | – | –
3 | CC(C)C[C@@H]1NC(=O)[C@@H](CC(C)C)NC(=O)[C@H](CCN)NC(=O)[C@@H](NC(=O)Cn2cc(C[C@H](NC(=O)CC[C@@H]3NC(=O)[C@H](CCN)NC(=O)[C@H](Cc4ccc(O)cc4)NC(=O)[C@H]([C@@H](C)O)NC(=O)[C@H](C(C)C)NC(=O)[C@@H]4CCCN4C(=O)[C@@H](C)NC(=O)[C@H](CO)NC(=O)[C@H](C)NC(=O)[C@H](C(C)(C)C)NC(=O)[C@H](CCO)NC(=O)[C@H](Cc4c[nH]c5ccccc45)NC(=O)[C@H](CCO)NC(=O)[C@@H](CCN)NC3=O)C(N)=O)nn2)CCNC(=O)[C@H]([C@@H](C)O)NC(=O)[C@H](CCN)NC(=O)[C@H](CCN)NC1=O (I: cyclo([dDab][hSer]W[hSer][Tle]AS[dA]PVTY[Dab]E) / II: [Dab][Dab][dL]L[Dab][Dab]T; linker I:14-II:N via X2; lactam II:1-II:C) | 64 (≈ 26.4 µM) | – | 32 (≈ 13.2 µM) | 16 (≈ 6.6 µM) | – | 32 (≈ 13.2 µM) | 64 (≈ 26.4 µM) | – | 32 (≈ 13.2 µM) | 64 (≈ 26.4 µM) | > 64 | 64 (≈ 26.4 µM) | – | – | 64 (≈ 26.4 µM) | 64 (≈ 26.4 µM)
4 | CC(C)[C@@H]1NC(=O)[C@@H]2CCCN2C(=O)[C@@H](C)NC(=O)[C@H](CO)NC(=O)[C@H](C)NC(=O)[C@H](C(C)(C)C)NC(=O)[C@H](CCO)NC(=O)[C@H](Cc2c[nH]c3ccccc23)NC(=O)[C@H](CCO)NC(=O)[C@@H](CCN)NC(=O)[C@H](CCC(N)=O)NC(=O)[C@H](CCN)NC(=O)[C@H](Cc2ccc(O)cc2)NC(=O)[C@H]([C@@H](C)O)NC1=O (cyclo([dDab][hSer]W[hSer][Tle]AS[dA]PVTY[Dab]Q)) | – | – | – | – | – | – | – | – | – | – | > 64 | – | – | – | – | –
